The results in this text go back to ChEMBL document CHEMBL1123589, “Phenylpiperazine-based radiopharmaceuticals for brain imaging. 3. Synthesis and evaluation of radioiodinated 1-alkyl-4-phenylpiperazines” (J Med Chem, 1987).

Where “and” joins values, the source holds several entries; their conditions need not be identical. Equal entries are not always repeated.

Common to all, as to details: in vivo
The test system of data set [1] is Canis familiaris. Put plainly: The biodistribution of the [131I]-labeled compound in dog (mass= 5.7 kg), 2 hr after intravenous injection was evaluated in cerebellum (ID.kg/g). The class given is ADME, organism-based, Canis lupus familiaris. In outline: (§1)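 One female dog (5.7 kg) premedicated im with acepromazine maleate, then anesthetized iv with sodium nembutal/saline (1:1). Given 1.0 mCi iv of ¹³¹I-labeled agent. Killed 2 h post-dose with iv nembutal. Tissues excised, weighed and counted; blood, fat and muscle masses estimated as 7.5%, 27.5% and 40% of body weight. Expressed as % ID/organ and % ID·kg/g.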

The test system of data set [2] is Canis familiaris. Put plainly: The biodistribution of the [131I]-labeled compound in dog (mass= 5.7 kg), 2 hr after intravenous injection was evaluated in heart. The class given is ADME, organism-based, Canis lupus familiaris. An outline of the steps:
as §1

For data set [3], the system named is Canis familiaris. Description: The biodistribution of the [131I]-labeled compound in dog (mass= 5.7 kg), 2 hr after intravenous injection was evaluated in blood (ID.kg/g). In kind it is ADME, organism-based, Canis lupus familiaris. An outline of the steps: as §1
Data set [4] relates to Rattus norvegicus. Description: The biodistribution of the [125I]-labeled compound in rats after intravenous injection was evaluated in heart at 4.00 hrs; value ranges from 0.11-0.15 (ID.kg/g). The class given is ADME, organism-based. An outline of the steps: (§2)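 Male Sprague-Dawley rats (250–300 g), under ether anesthesia, given 10–15 μCi of the NCA ¹²⁵I-labeled agent iv in 0.1 mL saline. Groups of N = 3 were killed at 0.25, 1 or 4 h. Blood and tissues were removed, weighed and counted in a γ-well scintillation counter. Values are mean % ID·kg/g (range).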

For data set [5], the system named is Rattus norvegicus. Description: The biodistribution of the [125I]-labeled compound in rats after intravenous injection was evaluated in heart at 1.00 hrs; value ranges from 0.26-0.37 (ID.kg/g). The class given is ADME, organism-based. In outline: as §2
The test system of data set [6] is Rattus norvegicus. Put plainly: The biodistribution of the [125I]-labeled compound in rats after intravenous injection was evaluated in blood at 0.25 hrs (ID.kg/g). In kind it is ADME, organism-based. In outline: (§3)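 Male Sprague-Dawley rats (250–300 g) under ether anesthesia were given an iv injection of no-carrier-added 125I-labelled agent (10–15 μCi in 0.1 mL saline). The agent was iodinated with chloramine-T in acetate buffer and purified by C-18 HPLC. Groups of N = 3 were killed at 0.25, 1 and 4 h. Blood and tissues were weighed and γ-counted. Values are % ID·kg/g, mean (range).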

In data set [7] the test system is Rattus norvegicus. Description: The biodistribution of the [125I]-labeled compound in rats after intravenous injection was evaluated in blood at 4.00 hrs (ID.kg/g). The class given is ADME, organism-based. An outline of the steps:
as §3

In data set [8] the test system is Rattus norvegicus. Description: The biodistribution of the [125I]-labeled compound in rats after intravenous injection was evaluated in fat at 4.00 hrs (ID.kg/g). The class given is ADME, organism-based, Adipose tissue. An outline of the steps:
as §3

Data set [9] relates to Canis familiaris. Description: The biodistribution of the [131I]-labeled compound in dog (mass= 5.7 kg), 2 hr after intravenous injection was evaluated in kidney. In kind it is ADME, organism-based, Canis lupus familiaris. In outline: as §1
Data set [10] relates to Rattus norvegicus. Description: The biodistribution of the [125I]-labeled compound in rats after intravenous injection was evaluated in adrenal at 1.00 hrs; value ranges from 0.80-1.14 (ID.kg/g). In kind it is ADME, organism-based. In outline:
as §3

The test system of data set [11] is Rattus norvegicus. Description: The biodistribution of the [125I]-labeled compound in rats after intravenous injection was evaluated in blood at 1.00 hrs (ID.kg/g). In kind it is ADME, organism-based. An outline of the steps:
as §3

Data set [12] relates to Rattus norvegicus. Put plainly: The biodistribution of the [125I]-labeled compound in rats after intravenous injection was evaluated in lung at 0.25 hrs; value ranges from 0.81-1.16 (ID.kg/g). The class given is ADME, organism-based. An outline of the steps:
as §2

Data set [13] deals with Rattus norvegicus. Description: The biodistribution of the [125I]-labeled compound in rats after intravenous injection was evaluated in muscle at 4.00 hrs; value ranges from 0.03-0.04 (ID.kg/g). The class given is ADME, organism-based, Muscle tissue. An outline of the steps:
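Male Sprague-Dawley rats (250–300 g) under ether anesthesia given iv 0.1 mL saline containing 10–15 μCi of NCA ¹²⁵I-labeled agent (chloramine-T iodination, HPLC-purified). Groups of 3 killed at 0.25, 1 and 4 h. Blood and tissues excised, weighed and γ-counted. Values are mean (range) of % injected dose × body mass (kg) per gram of tissue.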

In data set [14] the test system is Canis familiaris. Description: The biodistribution of the [131I]-labeled compound in dog (mass= 5.7 kg), 2 hr after intravenous injection was evaluated in brain (ID.kg/g). The class given is ADME, organism-based, Canis lupus familiaris. In outline:
as §1

In data set [15] the test system is Canis familiaris. Description: The biodistribution of the [131I]-labeled compound in dog (mass= 5.7 kg), 2 hr after intravenous injection was evaluated in kidney (ID.kg/g). The class given is ADME, organism-based, Canis lupus familiaris. In outline:
as §1

As for `CCCCN1CCN(c2ccc(I)cc2)CC1`, the Biodistribution in the data set on Canis familiaris [1] was 0.165%; in the data set with Canis familiaris [2], 0.182%; with Canis familiaris [3], 1.072% and 0.148%; with Rattus norvegicus [4] it was 0.15%; in the data set with Rattus norvegicus [5], 0.37%; in the data set on Rattus norvegicus [6], 0.01 % ID·kg/g. The Biodistribution is 0.01 % ID·kg/g with Rattus norvegicus [7]; 0.02% with Rattus norvegicus [8]; 0.88% with Canis familiaris [9]; 1.14% in the data set with Rattus norvegicus [10]; 0.01 % ID·kg/g in the data set with Rattus norvegicus [11]; 1.16% in the data set with Rattus norvegicus [12]. Further, the Biodistribution is 0.04% with Rattus norvegicus [13]; 1.824% and 0.165% in the data set with Canis familiaris [14]; 0.182% with Canis familiaris [15].
